Rows were chosen to be rich in hits. Some 1.6% of all compounds tested hit in one or more screens of this group.
Rpn11 block: inhibitors of human proteasome Rpn11; O00487; human 26S proteasome, Ub4-pepOG fluorescence polarization; 20S core pre-blocked with epoxomicin; inhibition, % at 20 µM; 0.59% of 360,000 active; AID 588493;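 active = inhibition at 20 µM, scaled to each plate's controls, above about 33%, limit read from the data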
Target sequence (O00487 whole entry, looked up): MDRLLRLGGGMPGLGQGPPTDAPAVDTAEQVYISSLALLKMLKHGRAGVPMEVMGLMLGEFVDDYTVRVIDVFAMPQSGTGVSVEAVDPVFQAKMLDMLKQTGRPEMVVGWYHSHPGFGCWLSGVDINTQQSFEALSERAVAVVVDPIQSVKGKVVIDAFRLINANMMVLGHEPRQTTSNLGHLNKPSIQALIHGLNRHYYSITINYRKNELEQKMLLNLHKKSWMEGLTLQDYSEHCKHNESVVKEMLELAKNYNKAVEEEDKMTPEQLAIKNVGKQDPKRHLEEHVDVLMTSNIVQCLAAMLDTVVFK
HNF4A DNA FP: change in binding of human HNF4 alpha to DNA | P41235 | HNF4a-FITC DNA binding, fluorescence polarization, 1 h | activity change, % at 10 µM | 0.3% of 360,000 active | AID 1224865; in the data active = activity change above about 30%, passing the limit was not always enough
CSN deneddyl inh: inhibitors of human CSN-mediated cullin deneddylation; Purified CSN, SCF-Nedd8-OG deneddylation, fluorescence polarization; inhibition, % at 12.5 µM; 0.38% of 360,000 active; AID 651999;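 active = pattern-corrected inhibition above about 35%, with an unprinted fluorescence ratio check between 0.5 and 1.5, limit read from the data, passing the limit was not always enough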;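 note: 0% = enzyme with substrate and 100% = substrate without enzyme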
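Detection – fluorescence polarization · System – HEK293T-derived human Csn5 enzyme · Controls – substrate-only high control, full reaction low control · Timing – 90 min, room temperature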
SENP1 inh: inhibitors of human SENP1 SUMO protease catalytic domain | AID 624204 | recombinant SENP1 catalytic domain, CyPet-SUMO1-YPet FRET cleavage | Q9P0U3 | inhibition, % at 10 µM | 0.21% of 360,000 active;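 active = inhibition at least 30% at 10 µM, raw YFP signal under a set limit, fluorescence ratio 0.5 to 1.5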;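 note: 0% = enzyme with DMSO and 100% = no enzyme wells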
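Test system: recombinant human SENP1 catalytic domain, His6-tagged / Medium: pH 8 Tris buffer with EDTA, NaCl, BME, BSA, NP40, catalase / Also added: SUMO1 FRET substrate flanked by Cypet and Ypet, 25 nM / Times: 50 min reaction at room temperature / Signal: FRET, CFP and YFP emission / Control set: no-enzyme low control and enzyme-plus-DMSO high control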
TPT1 inh: C. albicans TPT1 enzyme inhibition | 0.81% of 300,000 active | recombinant caTPT1, FP RNA substrate dephosphorylation | inhibition, % at 5 µM;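 active = inhibition above the mean of all tested compounds plus 3 SD, set per screening campaign, cut at about 24% in these data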;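 note: plate controls were DMSO alone for no effect and ferristatin control at 100 nM for full effect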
TPT1 inh confirm: TPT1 (C. albicans) inhibition, confirmation; 74% of 2,400 active; recombinant caTPT1, fluorescence polarization, RNase T1 coupled; shares compounds with TPT1 inh; inhibition, % at 5 µM;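 active = inhibition above the primary screen limit, the mean inhibition of all tested compounds plus 3 SD, cut at about 25% in these data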
RNase T1 inh: counter-screen for TPT1 inhibitors: inhibitors of Aspergillus oryzae RNase T1 | shares compounds with TPT1 inh | RNase T1 cleavage, fluorescence polarization, 1536-well | inhibition, % at 5 µM | 83% of 2,400 active | AID 2153;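 active = inhibition above the solvent-only control well mean plus 3 SD, limit set per screening run, cut at about 23% in these data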;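 note: plate controls were DMSO wells with enzyme for no effect and wells without RNase T1 for full effect; inhibitors block cleavage so intact labeled substrate keeps polarization high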
Target sequence (P00651 whole entry, looked up): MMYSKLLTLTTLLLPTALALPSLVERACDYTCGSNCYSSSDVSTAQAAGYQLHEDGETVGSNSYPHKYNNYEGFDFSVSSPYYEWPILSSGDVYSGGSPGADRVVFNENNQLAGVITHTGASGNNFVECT
* = called active by the depositor; x = not tested or not shown.

SMILES	Rpn11 block	HNF4A DNA FP	CSN deneddyl inh	SENP1 inh	TPT1 inh	TPT1 inh confirm	RNase T1 inh
Cn1c(C(=O)NC2CCCCC2)cc2c(=O)n(C)c3ccccc3c21	6	2	3	3	67*	2	1
COC(=O)[C@H]1[C@H]2C[C@@H]3c4[nH]c5cc(OC)ccc5c4CCN3C[C@H]2C[C@@H](OC(=O)/C=C/c2cc(OC)c(OC)c(OC)c2)[C@@H]1OC	28	23	0	-32	38*	36*	48*
O=C(OCCN1C(=O)c2cccc3c(N4CCOCC4)ccc(c23)C1=O)c1ccccc1Cl	-102	17	-13	-27	53*	63*	70*
CN(C)C(CNC(=O)c1ccccc1OCc1ccc(Cl)cc1)c1ccco1 (centres undefined)	-1	-2	4	0	0	x	x
CCc1ccc(NC(=O)CN2CCN(c3ccc(OC)cc3)CC2)cc1	4	4	1	2	x	x	x
S=C(Nc1ccc(Cl)cc1)N(CCCN1CCOCC1)Cc1cccs1	-2	2	1	5	57*	4	5
CCOc1ccc(C2C(C#N)=C(N)SC(N)=C2C#N)cc1OC	x	x	x	x	115*	39*	56*
O=C(OCCN1C(=O)c2cccc3c(N4CCOCC4)ccc(c23)C1=O)c1cccc(Cl)c1	x	x	x	x	49*	62*	70*
Cc1ccc(CNC(=O)c2ccc(OCC3CCCO3)cc2)cc1 (centres undefined)	5	0	-13	3	-6	x	x
CC[C@@]1(O)C(=O)OCc2c1cc1n(c2=O)Cc2cc3c(CN(C)C)c(O)ccc3nc2-1	-182	-136	-75	-32	-88	x	x
Nc1cc(N)cc(C(=O)c2ccccc2)c1	-1	9	3	1	x	x	x
CCc1oc(C(=O)O)cc1CN(CC)CC	3	2	-2	2	-1	x	x
CC(=O)/C(N=Nc1cc(C)ccc1O)=C(\C)O	x	20	27	-10	44*	29*	48*
CN1CCCN(c2cc(-c3ccc4ccccc4c3)nc3ccnn23)CC1	4	8	9	-28	x	x	x
O[C@H]1CN(CC2CCCCC2)[C@@H](c2ccc(Cl)cc2)C[C@@H]1n1cc(-c2ccc(F)cc2)nn1	3	-1	6	-2	x	x	x
O=C1c2cccc3c(N4CCCCC4)ccc(c23)C(=O)N1c1cccc(O)c1	x	46	10	-26	75*	52*	61*
O=C(N/N=C/c1c(O)n(Cc2ccccc2)c(=O)c2ccccc12)c1cccnc1	x	42*	20	-34	106*	117*	120*
O=C(CCC(=O)N(CC(=O)NC1CCCC1)C1CCCCC1)Nc1ccccn1	7	1	-3	-1	-1	x	x
CCc1ccc(-c2cc(C(=O)N/N=C/c3c[nH]c4ccccc34)[nH]n2)cc1	4	-1	-1	-2	1	x	x
COc1ccc(C(=O)NCCCN(C)CCCNC(=O)c2ccc(OC)cc2)cc1	1	3	-1	0	0	x	x
O=Cc1ccc(N2CCCC2)o1	1	0	-1	-1	0	x	x
Cc1ccnc(N/C=C(\C#N)c2nc(-c3cccc(Br)c3)cs2)c1	x	-13	-72	-25	30*	26*	40*
COC(=O)C(=O)C/C(=N/Nc1ncnc2ccccc12)c1ccc(Cl)cc1	16	4	4	-25	58*	13	18
CC(C)(C)c1ccc(C(=O)NNc2cc(N3CCCCC3)nc(N3CCCCC3)n2)cc1	10	-5	1	-40	45*	10	12
N=C1/C(=C\c2coc3ccccc3c2=O)C(=O)N=C2SC(c3ccncc3)=NN12	x	52	70	-51	79*	71*	84*
COC(=O)c1ccc(OCCN2C3=NCCN3c3ccccc32)cc1	-1	0	-4	3	37*	1	4

Screening results (PubChem)
